The nature of series [1]: Selectivity index which is the ratio between CC50 and EC50. In kind it is functional.
Series [2] is described as follows: Half life in CEM cell extracts (25 uM, 37 degree C). In kind it is ADME, CCRF-CEM. Particulars: human. An outline of the steps:
(§1)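 Incubated at 25 µM initial concentration and 37 °C in full CEM cell extract, in RPMI 1640 with 10% heat-inactivated fetal calf serum, or in freshly withdrawn human serum. Aliquots analysed by on-line cleaning HPLC (precolumn deproteinization) with UV at 260 nm. Relative concentrations came from peak areas. Half-lives were derived from kinetic model fits: pseudo-first-order or substrate inhibition.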

Series [3] in a line: Half life in culture medium (25 uM, 37 degree C). In kind it is ADME. A digest of the protocol:
as §1

Series [4] deals with MT4. Nature of the series: Ability to reduce 50% viability of mock-infected MT-4 cells. Particulars: Homo sapiens.
The test system of series [5] is MT4. Nature of the series: Effective dose to achieve 50% protection of MT-4 cells from acutely infected HIV-1 strain IIIB. In kind it is functional, cell-based. The following applies: Homo sapiens. A digest of the protocol: (§2)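 Inhibition of virus-induced cytopathogenicity in acutely infected cells. HIV-1 IIIB in MT-4 cells at 100 CCID50; HIV-2 CBL-20 in C8166 cells at 1000 CCID50. 1 × 10^4 cells per well with various compound concentrations, 4 days at 37 °C, viability by MTT. EC50 is the dose giving 50% protection. Mean of three independent determinations.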

Series [6] has as its system C8166. Briefly: Effective dose to achieve 50% protection of C8166 cells acutely infected with HIV-2 strain IIIB. In kind it is functional, cell-based. The following applies: Homo sapiens, in the assay text read “HIV-2 strain CBL-20” for “HIV-2 strain IIIB”. An outline of the steps:
as §2

Series [7] deals with C8166. Briefly: Ability to reduce 50% viability of C8166 cells acutely infected with HIV-2 strain IIIB. Particulars: Homo sapiens, in the assay text read “HIV-2 strain CBL-20” for “HIV-2 strain IIIB”. The class given is functional. An outline of the steps:
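Cytotoxicity in mock-infected cells run in parallel with the antiviral assay: 1 × 10^4 MT-4 or C8166 cells per well with or without various compound concentrations, 4-day incubation at 37 °C, viable cells counted by MTT. CC50 is the dose reducing viability by 50% at day 4. Mean of three independent determinations; variation among duplicates <22%.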

Several values for one entry are separate records, joined by “and”; a condition that tells them apart may be missing. Identical values can stand only once.

Consider `Cc1cn(C2CC(N=[N+]=[N-])C(COP(=O)(OCCSC(=O)C(C)(C)C)OCCSC(=O)C(C)(C)C)O2)c(=O)[nH]c1=O` (stereo not given), for which the SI in series [1] is 600 and 245. The half-life (in general, how long it takes for the measured level to halve) at 25 µM in series [2] is 1 h; in series [3], 103 h.

Regarding `CC(=O)SCCOP(=O)(OCCSC(C)=O)OCC1OC(n2cc(C)c(=O)[nH]c2=O)CC1N=[N+]=[N-]` (stereo not given), the half-life at 25 µM in series [2] is below 0.1 h; in series [3], 9 h.

Regarding `Cc1cn([C@H]2C[C@H](N=[N+]=[N-])[C@@H](CO)O2)c(=O)[nH]c1=O` [ZIDOVUDINE], the values for the CC50 in series [4] and in series [7] were 150000 nM and above 500000 nM, respectively. For the same compound, the SI in series [1] was 30000 and > 83000. Moreover, the results for the EC50 in series [5] and in series [6] were 5 nM and 6 nM, respectively.

Values taken from ChEMBL document CHEMBL1129784, “Decomposition pathways and in vitro HIV inhibitory effects of isoddA pronucleotides: toward a rational approach for intracellular delivery of nucleoside 5'-monophosphates” (J Med Chem, 1996).
